Screens as filed in PubChem.
Only some compounds are listed: those with a hit (about 1.7% of all), similar ones and a draw of the others.
CAL PDZ FP-1: inhibitors of human CAL PDZ peptide binding. Q9HD26. purified CAL PDZ, TMR-peptide fluorescence polarization, 1 h. inhibition, % at 24.9 µM. hit rate 0.92% among 300,000. AID 602252;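 active means mean inhibition of at least 30% with at least half of replicates also reaching 30%; inconclusive means no clear call, values can overlap the other calls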;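 further: 0% = DMSO neutral control and 100% = excess unlabeled competitor peptide PRC23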
ARNT-TACC3 inh: ARNT/TACC3 interaction disruption; AlphaScreen His-ARNT PAS-B/GST-TACC3 binding, luminescence; TACC3 fragment carries E629A point mutation; inhibition, % at 9.99 µM; hit rate 0.66% among 390,000; AID 623870;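 active means mean inhibition of replicates at least 50% and at least half of replicates each reaching 50%; inconclusive means half or more replicates reach 50% but mean below 50%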;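 further: 0% = complete ARNT plus TACC3 wells and 100% = ARNT alone without TACC3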
AI-2 QS mod: Vibrio harveyi AI-2 quorum sensing modulation; Vibrio harveyi JMH597 AI-2 luminescence/OD600 ratio, 9 h; stronger effect = lower value; strain lacks LuxN and CqsS sensors; 0 = neutral-control median; activity change, % at 7.5 µM; hit rate 0.4% among 300,000; in the data active means activity change below about -75%, passing the limit was not always enough; inconclusive means no clear call, values can overlap the other calls;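 further: luminescence divided by OD600 gain over 9 h not by final OD600 alone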
CAL PDZ FP-2: inhibitors of human CAL PDZ peptide binding; hit rate 0.02% among 330,000; purified CAL PDZ, TMR-peptide fluorescence polarization, 1 h; AID 504414; inhibition, % at 20 µM;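 active means highest replicate inhibition of at least 40%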;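 further: plate controls were DMSO neutral control wells for no effect and unlabeled competitor peptide control wells for full effect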
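material = purified tagged CAL PDZ domain construct (CerCALP) | buffer or medium = sodium phosphate/NaCl buffer pH 7.4 with TCEP, IgG, Thesit | reagent = TMR-labelled reporter peptide T*-PRC34 bound in PDZ groove | incubation = 1 h room-temperature incubation prior to read | measured by = fluorescence polarization (mP) | evaluation = percent inhibition from loss of millipolarization | control set = unlabelled peptide and DMSO controls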
Rce1 inhib: blocks yeast Ras-converting enzyme; hit rate 0.27% among 290,000; calls only; yeast membranes, quenched prenylated peptide cleavage fluorescence;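 active means fall in fluorescence gain of 50% or more versus controls, with final raw signal at or below 3038400; inconclusive means same 50% fall but final raw signal above 3038400; inactive means fall in fluorescence gain under 50%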;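 further: plate controls were neutral control wells for no effect and wells lacking membranes for full effect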
Target sequence (Q03530 whole entry, looked up): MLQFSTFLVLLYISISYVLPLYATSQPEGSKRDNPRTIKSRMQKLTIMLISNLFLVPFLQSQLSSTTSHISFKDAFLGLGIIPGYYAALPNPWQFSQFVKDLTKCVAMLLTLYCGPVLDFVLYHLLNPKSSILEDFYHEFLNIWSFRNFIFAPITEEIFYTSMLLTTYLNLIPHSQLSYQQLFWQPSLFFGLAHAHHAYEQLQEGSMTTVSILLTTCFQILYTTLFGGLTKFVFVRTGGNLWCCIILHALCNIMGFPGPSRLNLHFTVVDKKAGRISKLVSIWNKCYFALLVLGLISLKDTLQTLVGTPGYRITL
* marks the source's active call; other numbers are inactive results; i = inactive; u = inconclusive; x = not tested or not shown; + = active, no number.

SMILES | CAL PDZ FP-1 | ARNT-TACC3 inh | AI-2 QS mod | CAL PDZ FP-2 | Rce1 inhib
O=S(=O)(c1ccc(F)cc1)N1CCCCN2[C@H](CO)[C@H](c3ccc(-c4ccccc4F)cc3)[C@@H]2C1 | x | 9 | x | x | x
Cc1nc2ccc(C(=O)N/N=C/c3ccccc3O)cc2[nH]1 | -4 | 93* | x | -3 | x
Cc1ccc(NC2=C(NCCO)C(=O)c3ccccc3C2=O)cc1 | -2 | 48* | 56 | 1 | i
COc1ccc(NC(=O)CN(C)CC(=O)Nc2ccc(Cl)c(S(=O)(=O)N(C)C)c2)cc1 | 40* | 4 | 14 | -1 | i
O=C1NC(c2ccc(Br)cc2)Nc2ccccc21 (centres undefined) | 5 | -8 | -1 | -1 | +
Cc1nc(/C=[N+](\[O-])C(C)(C)/C=N/O)n(O)c1C | 59* | 2 | 10 | 0 | i
O=C(Nc1cccc(NC(=O)c2cccc(Cl)c2)c1)c1cccnc1 | 35* | x | 6 | -3 | i
CC(=O)N(c1cccc(C)c1)S(=O)(=O)c1ccc(Cl)cc1 | x | -3 | 14 | 0 | i
COc1cccc(-c2csc(N3CCN(C(=O)NC45CC6CC(CC(C6)C4)C5)CC3)n2)c1 | -4 | 0 | 17 | 0 | +
Oc1ccccc1/C=N/NC(=S)NC1CC2C=CC1C2 (centres undefined) | -6 | 64* | -1 | 0 | i
COC(=O)C1CCN(C(=O)C2CCC(=O)N(CCCc3ccccc3)C2)CC1 (centres undefined) | 69* | 0 | 4 | -1 | i
Cc1nn(CCOc2cccc(Br)c2)c(C)c1[N+](=O)[O-] | 59* | -6 | 14 | -1 | i
COc1c(S(=O)(=O)N2CCN(C)CC2)ccc(Cl)c1Cl | -1 | -2 | 13 | -1 | i
Cc1ccc(S(=O)(=O)CCC(=O)Nc2nc(-c3ccncc3)cs2)cc1 | -2 | -3 | 13 | -3 | i
N=c1c2c(-c3ccccc3)c(-c3ccccc3)n(Cc3ccccc3)c2ncn1CCCn1ccnc1 | -7 | 10 | 34 | -3 | i
O=[N+]([O-])c1ccc(O)c(/C=N/Nc2nn[nH]n2)c1 | -5 | 67* | 40 | 0 | i
CCOC(=O)C1=C(O)/C(=C\c2ccc(O)c(OCC)c2)N=C1C | 63* | 2 | 17 | 0 | i
Cc1cnc(CN(C)C(=O)C2CCC(=O)N(CCc3ccccc3)C2)[nH]1 (centres undefined) | -2 | 1 | -4 | 0 | i
O=C(O)c1ccc(Cl)c(S(=O)(=O)NCC2CCCO2)c1 (centres undefined) | 0 | -1 | 12 | -1 | i
COc1cc(Cn2ccnc2)c(OC)cc1Cn1ccnc1 | -2 | 5 | 23 | -2 | i
CCc1ccc(NC(=S)N2CCN(C)CC2)cc1 | -3 | -3 | 26 | -1 | i
CCN(CC)CCNC(=O)c1[nH]c2ccc(OCc3ccccc3)cc2c1C | -5 | 9 | 1 | -3 | +
Cc1c(C(=O)Nc2ccc(Br)cc2)cnn1C | x | -1 | 15 | 0 | i
O=C(CN1C(=O)c2cccc3cccc1c23)Nc1ccc(S(=O)(=O)Nc2nccs2)cc1 | -5 | 3 | -96* | -1 | i
O=S(=O)(c1ccc(Cl)nc1)N1CCCCC1 | 0 | -16 | 25 | -2 | i
SMILES | CAL PDZ FP-1 | ARNT-TACC3 inh | AI-2 QS mod | CAL PDZ FP-2 | Rce1 inhib
CCOC(=O)c1c(C)[nH]c(C(=O)COC(=O)[C@H](C)N2C(=O)C3CCCCC3C2=O)c1C (some centres undefined) | -2 | 7 | x | -2 | x
Cc1ccc(-c2nc3ccccn3c2NCc2ccc3c(c2)OCO3)cc1 | -1 | 13 | 10 | -1 | i
Clc1nssc1=Nc1ccc(Br)cc1 | -5 | -7 | u | -1 | i
Cc1ccc(CCC(=O)Nc2ccc(C)c(C)c2)o1 | -9 | -6 | -79* | -2 | i
CN(C)c1ccc(NC(=O)Nc2ccc3c(c2)nnn3C)cc1 | 43* | -4 | -6 | -1 | i
O=S(=O)(N[C@@H]1CC[C@H](CCn2cc(-c3ccccn3)nn2)O[C@@H]1CO)c1cccc(F)c1 | x | 92* | x | x | x
O=c1[nH]nc(N=Nc2c(O)[nH]c3ccc(F)cc23)c(=O)[nH]1 | -1 | 63* | x | -4 | x
Cc1cccc(N(CC(=O)NC2CCCCC2)C(=O)CCCC(=O)Nc2ccccn2)c1C | x | -5 | x | -2 | x
C#CCOC(=O)Nc1ccc(OCC(F)(F)F)nc1 | -7 | -1 | -25 | 0 | i
